Reference: PubChem BioAssay AID504383 (The Scripps Research Institute Molecular Screening Center, 2011)
The whole screen tested about 2,500 compounds, of which about 1,200 (48%) were called active.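 The calls were made as follows: active = mean activation above the low control average plus 3 SD, as set in the primary screen (cut at about 12% in these data); inactive = the rest.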 The set was probably picked from earlier hits. Some of the results follow.

The molecules below were run against Troponin I, cardiac muscle (Homo sapiens) + Troponin T, cardiac muscle (Homo sapiens) + Troponin C, slow skeletal and cardiac muscles (Homo sapiens) (UniProt P19429+P45379+P63316) (assay: calcium sensitizers of cardiac thin filaments – biochemical, IANBD-TnC fluorescence, triplicate, confirmation (AID 504383;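 also: 0% = DMSO at 0.472 mM calcium and 100% = DMSO at 2.9 mM calcium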)). Conditions: IANBD-labeled cardiac RTF, Ca2+ sensitivity fluorescence; at 7.2 µM; hits give high values; scaled from EC20 to saturating calcium; tested at EC20 calcium, 0.472 mM.
In short: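 Material: labelled regulated thin filaments; Reagent: 0.472 mM calcium; Incubation: 15 min compound incubation with filaments at 25 °C; Detection: filament fluorescence intensity; Evaluation: fluorescence increase normalised to calcium controls; Benchmarks: low control EC20 calcium, high control EC100 calcium.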

| Compound | activation |
| --- | --- |
| CCC(C)(C)n1nnnc1C(c1ccc(C)cc1)N1CCN(C(=O)c2ccco2)CC1 (configuration not stated) | 4.34% (inactive) |
| O=C1/C(=C/C=C/c2ccccc2)Oc2c1ccc(O)c2CN1CCN(CCO)CC1 | 126% (active) |
| Cc1ccc2oc3c(SCc4nc5ccccc5[nH]4)nc(C)nc3c2c1 | 21.2% (active) |
| CCN(CC)c1ccc2c(c1)oc(=O)c1c(Cl)cc(=O)oc12 | 63.5% (active) |
| COC(=O)c1cc2c(=O)c3ccccc3oc2nc1/C=C/N(C)C | 5.31% (inactive) |
| O=C1CC(/C=C/c2ccco2)=Nc2ccccc2N1 | 7.68% (inactive) |
| O=C(COC(=O)/C=C/c1ccc(Cl)cc1)NCCN1C(=O)CSC1=O | 4.03% (inactive) |
| CCOc1ccc(C(=O)NCC(=O)N2CCC3CCCCC3C2)cc1OCC (configuration not stated) | 167% (active) |
| C=CCn1c(C)c(/C=C/c2cc[n+](C)cc2)c2ccccc21 | 38.7% (active) |
| CC(C)N1CC=C2C(C#N)=C(N)C(C#N)(C#N)C(c3ccccc3)C2C1 (configuration not stated) | 6.28% (inactive) |
| COc1cccc(CNC(=O)CCS(=O)(=O)c2cc3c(cc2C)NC(=O)CO3)c1 | 7.4% (inactive) |
| O=C(NCC1CC1)Nc1cccc(Cl)c1 | 2.84% (inactive) |
| COc1ccc(S(=O)(=O)N2CCSC2)cc1C | 2.98% (inactive) |
| CSc1nc(C)nc(N/C=C(\C#N)S(=O)(=O)c2ccccc2Cl)n1 | 6.97% (inactive) |
| O=C(NCCCN1CCOCC1)C(=O)NCc1ccco1 | 9.34% (inactive) |
| COCCN1C(=O)/C(=C/c2ccc(N3CCCC3)cc2C)SC1=S | 0.91% (inactive) |
| O=C1NC(c2ccco2)Nc2sc3c(c21)CCN(Cc1ccccc1)C3 (configuration not stated) | 11.7% (active) |
| CCOC(=O)CCC(=O)NCc1ccc2c(c1)cc(C)n2C | 11.9% (active) |
| COc1ccc(-c2nnc(SCC(=O)c3ccc[nH]3)n2-c2ccccc2)cc1 | 15.9% (active) |
| O=C1NC2=C(C(=O)CCC2)C(c2ccccc2Cl)N1 (configuration not stated) | 10.3% (inactive) |
| CN(C)S(=O)(=O)c1ccc2c(c1)/C(=C/c1cc3c([nH]1)CCCC3)C(=O)N2 | 18.2% (active) |
| COc1ccc(CN2CNc3c(c(=O)n(C)c(=O)n3C)C2)cc1 | 14.9% (active) |
| CCOC(=O)/C(=C\c1ccc(N2CCC(c3ccccc3)=N2)cc1)C(C)=O | 8.5% (inactive) |
| CCN(CC)c1ccc(/C=C2\SC(N)=NC2=O)cc1 | 108% (active) |
| CCN(CC)CCCNC(=O)CCn1nc(-c2ccc(Cl)cc2)ccc1=O | 7.9% (inactive) |

| Compound | activation |
| --- | --- |
| CCC(CC)NC(=O)Nc1ccccc1C | 7.62% (inactive) |
| COc1ccc(Nc2cccc3ccccc23)cc1 | 199% (active) |
| Cc1ccc(Cl)c2c(N=Nc3ccccc3)c(O)[nH]c12 | 14.7% (active) |
| C[C@H]1CN([C@@H](C)CO)C(=O)Cc2cc(NC(=O)CCC(F)(F)F)ccc2O[C@H]1CN(C)S(C)(=O)=O | 15.4% (active) |
| CCC1(c2ccccc2)NC(=O)N(CC(=O)Nc2ccc(OC)nc2)C1=O (configuration not stated) | 11% (inactive) |
| O=C(CSc1nc2ccccc2s1)c1cc2ccccc2o1 | 14.8% (active) |
| Cn1cc(/C=C2\SC(=S)N(NC(=O)c3cccc(Cl)c3)C2=O)c2ccccc21 | 52.1% (active) |
| CN1CCN(c2nc3c(c(=O)n(C)c(=O)n3C)n2Cc2ccccc2F)CC1 | 5.62% (inactive) |
| O=C(c1cn(-c2ccccc2)nc1-c1ccc(Br)cc1)N1CCOCC1 | 16.9% (active) |
| CC(C)n1cnc2c(NCc3ccccc3)cc(N[C@H](C)CO)cc21 | -7.72% (inactive) |
| CC(O)Cc1cn([C@@H](CCCCN)C(=O)N2CCNCC2)nn1 (some centres not stated) | 2.6% (inactive) |
| CC(O)c1cccc(N=Cc2ccc3ccccc3c2O)c1 (configuration not stated) | 13.9% (active) |
| Cc1ccc(C2C(C(=O)c3cccs3)=C(O)C(=O)N2c2nnc(C)s2)cc1 (configuration not stated) | 52.5% (active) |
| CC(=O)N(c1ccccc1)C1SC(=O)N(c2ccccc2)C1=O (configuration not stated) | 9.18% (inactive) |
| Cc1ccccc1-n1nnnc1SCC(C)C | 103% (active) |
| COc1ccc(N2C(=O)C3C(C2=O)C(C(=O)c2ccc(Cl)cc2)N2CCCC32)cc1 (configuration not stated) | 8.37% (inactive) |
| Cc1ccc(/C=C2\Oc3c(ccc(O)c3CN3CCN(CCO)CC3)C2=O)cc1 | 34.7% (active) |
| COCCn1c(C)cc(C(=O)COC(=O)c2ccc(Cl)c(S(N)(=O)=O)c2)c1C | 13% (active) |
| Cc1ccc(S(=O)(=O)Nc2ccc3ncccc3c2[N+](=O)[O-])cc1 | 11.6% (inactive) |
| COc1cccc2c1C(=O)c1c(O)c3c(c(O)c1C2=O)CC(O)(C(=O)CO)CC3OC1CC(N(C)C)C(O)C(C)O1 (configuration not stated) | 211% (active) |
| CCCN1C(=O)c2ccccc2NC1c1ccc(O)c(OCC)c1 (configuration not stated) | 14.5% (active) |
| CC(C)CC[n+]1ccccc1/C=C/c1ccc(N(C)C)cc1 | 7% (inactive) |
| CN(C)NC(=S)Nc1ccc(S(=O)(=O)N2CCCCC2)cc1 | 19.8% (active) |
| COC(=O)c1ccc(OC)c(OC2CCCC2)c1 | 6.45% (inactive) |
| O=C(Nc1ccccc1)C1=C[C@H](c2ccc3c(c2)OCO3)C[C@H](OCCCCO)O1 | 13% (active) |

| Compound | activation |
| --- | --- |
| O=C1N/C(=C\c2ccc(N3CCOCC3)c(F)c2)C(=O)N1Cc1ccccc1 | 5.84% (inactive) |
| O=C(CNCc1cccs1)Nc1cc(S(=O)(=O)N2CCCC2)ccc1Cl | 17.9% (active) |
| O/C=c1\ccc2cccc3nc(C(F)(F)F)nc1c23 | 5010% (active) |
| Nc1c(C(=O)Nc2nccs2)sc2nc(-c3cccs3)cc(C(F)(F)F)c12 | 10.7% (inactive) |
| CCOc1cc(C2C3=C(CCCC3=O)N(C)C3=C2C(=O)CCC3)cc(Cl)c1O | 6.5% (inactive) |
| COC(=O)[C@H](C)NC(=O)c1cc2c(cn1)[nH]c1ccccc12 | 10.7% (inactive) |
| COc1ccc(OC)c(S(=O)(=O)N2CCC(C(=O)NCc3ccccn3)CC2)c1 | 7.51% (inactive) |
| COc1cc(OC)c(-c2c3cc(O)c(=O)cc-3oc3cc(O)c(O)cc23)cc1OC | 19.3% (active) |
| Nc1nc(NCCCN2CCOCC2)nc(Nc2cccc(Cl)c2)c1[N+](=O)[O-] | 5.57% (inactive) |
| CCOC(=O)N1CCC(Nc2cccc(SC)c2)CC1 | 246% (active) |
| O=C(NC1CC1)c1cccc2c1C(=O)c1ccc(N3CCC(Cc4ccccc4)CC3)cc1S2(=O)=O | 0.64% (inactive) |
| Cc1ccc(-c2csc(NC(=O)CSc3nc4ccccc4o3)n2)cc1 | 2.75% (inactive) |
| CCOC(=O)N1CCC(NC(=O)c2cccs2)CC1 | 6.98% (inactive) |
| Cc1ccc2c(c1)c(/C=C/c1cc[n+](C)cc1)c(C)n2C | 11% (inactive) |
| O=C1c2ccccc2-c2onc3ccc(NCc4ccco4)c1c23 | 1.47% (inactive) |
| CC(C)(C)c1cc(NC(=O)c2cccc(S(=O)(=O)N3CCOCC3)c2)no1 | 23.5% (active) |
| CCOC(=O)c1cnc(SC)nc1Oc1cccc(NS(=O)(=O)c2ccc(Cl)cc2)c1 | 14.8% (active) |
| O=C(/C=C/c1cccc(F)c1)Nc1cc(S(=O)(=O)N2CCOCC2)ccc1N1CCCC1 | 9.19% (inactive) |
| O=C1CCCC(=NNC(=O)c2cc3ccccc3cc2O)C1 | 8.36% (inactive) |
| CCOc1ccc(NC(=O)C2CCN(S(=O)(=O)c3cccnc3)CC2)cc1 | 0.88% (inactive) |
| Cn1c(/C(C#N)=C(\O)CN2CCN(Cc3ccccc3)CC2)nc2ccccc21 | 7.65% (inactive) |
| CCOC(=O)C1(CCc2ccccc2)CCN(C(=O)c2occc2C)CC1 | 9.68% (inactive) |
| CCN1/C(=C/c2ccc3cc(C)ccc3[n+]2CC)Sc2ccc3sccc3c21 | 11.7% (active) |
| Cn1cccc1/C=C1\SC(=S)N(NC(=O)c2ccccc2)C1=O | 54.2% (active) |
| CCOC(=O)c1cccc(NC(=O)CSc2nc(N)cc(N)n2)c1 | 2.77% (inactive) |

| Compound | activation |
| --- | --- |
| Cc1c(O)ccc(/C(Cc2ccc3ccccc3n2)=N\N)c1O | 9.3% (inactive) |
| Cc1ccc(C(=O)N2C(=O)C(c3ccccc3)Oc3ccccc32)cc1 (configuration not stated) | 5.01% (inactive) |
| COCCn1c(SCC#N)nnc1-c1ccc([N+](=O)[O-])cc1 | 4.93% (inactive) |
| COc1ccc(-c2cc(C(F)(F)F)nc(S(=O)(=O)CCCC(=O)Nc3cc(C)on3)n2)cc1OC | 16.4% (active) |
| O=S(=O)(O)c1nc2ccccc2n1Cc1ccccc1 | 51.8% (active) |
| O=C(c1ccc(Cl)cc1)n1cnc2ccccc21 | 7.26% (inactive) |
| COc1ccc(C(Nc2ccc(S(=O)(=O)NCC3CCCO3)cc2)C(=O)NC(C)(C)C)cc1OC (configuration not stated) | 9.44% (inactive) |
| c1ccc(Cn2c(-c3ccccc3)nc3nc4ccccc4nc32)cc1 | 32.2% (active) |
| CN(C)c1ccc(/C=C/c2ccc3ccccc3n2)cc1 | 14.9% (active) |
| CN(Cc1ccccc1)C(=O)c1[nH]cnc1C(=O)NCc1ccccc1 | 59.9% (active) |
| CC[C@@]1(O)C(=O)OCc2c1cc1n(c2=O)Cc2cc3c(CN(C)C)c(O)ccc3nc2-1 | 22.4% (active) |
| COc1ccc(S(=O)(=O)N2CCC(C(=O)NC(C)CCc3ccccc3)CC2)cc1 (configuration not stated) | 11.2% (inactive) |
| CN1CCN(C2=CC3=CC(=C(C#N)C#N)CCC3CC2)CC1 (configuration not stated) | 6.77% (inactive) |
| CCOc1ccc(-n2c(SCC(=O)Nc3ccc(OC)cc3OC)nc3c(c2=O)SCC3)cc1 | 13.3% (active) |
| COc1ccc2c(c1)c(/C=C/c1cc[n+](C)cc1)cn2C | 4.1% (inactive) |
| O=C(N1CCOCC1)N1CCC(n2nnc3ccccc32)CC1 | 5.64% (inactive) |
| COc1ccc(CNC(=O)c2sc(=S)n(-c3ccccc3)c2N)cc1 | 64.8% (active) |
| Cc1cccc(NC(=O)c2ccc(C(=O)c3ccccc3)cc2)n1 | 9.46% (inactive) |
| O=C(NCC1CCCO1)c1ccc2c(c1)C(=O)N(c1cccc([N+](=O)[O-])c1)C2=O (configuration not stated) | 31.3% (active) |
| CCn1c(SCC(=O)NNC(=O)c2ccco2)nnc1-c1ccco1 | -0.46% (inactive) |
| O=C(O)C1CCCCC1C(=O)Nc1ccc(-c2ccccc2)cc1 (configuration not stated) | 8.12% (inactive) |
| CCN1/C(=C/C=C2/SC(=Nc3cccc4ncccc34)N(C)C2=O)Sc2ccccc21 | 28.3% (active) |
